Entries after “also recorded” stand apart in the source; their conditions may differ. Where two headings read alike, the source gives them in different places.
Legend:
[1] = type: in vivo, human; conditions: stratum B
[2] = Serum pharmacokinetics, stratum A; type: in vivo, human; conditions: for AUC(0-t) / Cmax / half-life / Tmax: human, serum, oral; for AUC(0-t): 100 mg/m2, AUC0–T (AUC0–24h)
[3] = Serum pharmacokinetics across all dosage levels; type: in vivo; conditions: human, oral; for Tmax: across dosage levels; for half-life: pediatric patients, across all dosage levels
[4] = CSF crenolanib disposition; type: in vivo, human; conditions: for CSF crenolanib concentration: stratum A2 patient
newly diagnosed DIPG = assay: Survival outcomes, stratum A; type: in vivo, human
Summary of the method: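 Dosing began with conformal RT (1.8-Gy fractions daily, 5 days/week, 54 Gy) and continued without break. PFS ran from therapy start to progression or death; OS ran from diagnosis to death. Kaplan–Meier estimates; log-rank versus age-matched institutional DIPG cohort (1992–2011).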

[5] = tested on: recurrent HGG, including DIPG; assay: Survival outcomes and response, stratum B; type: in vivo, human
Summary of the method: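 Dosing was BSA-based, rounded to 20 mg, and escalated from 100 mg/m2. PFS ran from therapy start to progression or any-cause death; OS ran from diagnosis to any-cause death. Event-free patients were censored at last follow-up. Survival was estimated by Kaplan–Meier.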

PDGF α receptor = conditions: cited from earlier work
PDGF β receptor = conditions: cited from earlier work
phospho-PDGFR = conditions: C6 glioblastoma xenograft, single oral dose of 10 mg/kg, maintained for 3 h; ref Crenolanib Investigator's Brochure, AROG Pharmaceuticals, LLC, 2011; cited from earlier work
[6] = tested on: human glioma xenograft (U87MG); conditions: after 9 days of dosing at 50 mg/kg BID, ref Crenolanib Investigator's Brochure, AROG Pharmaceuticals, LLC, 2011; cited from earlier work
[7] = cited from earlier work
[8] = in vitro, human plasma; cited from earlier work
[9] = read-out: 50% inhibitory concentration

## CC1(COc2ccc3c(c2)ncn3-c2ccc3cccc(N4CCC(N)CC4)c3n2)COC1 [crenolanib]
[1]; dose level 3
  DLTs attributable to crenolanib during the DLT observation period: grade 4 GGT, ALT, and AST elevations
[1]; dose level 4
  DLTs attributable to crenolanib during the DLT observation period: grade 3 amylase, GGT, ALT, and AST elevations; also recorded: grade 3 GGT elevation
[1]; during and after the DLT period
  patients having grade 3/4 elevations of ALT, AST, GGT, or alkaline phosphatase: 17%
[1]; once daily single agent, pediatric
  Maximum tolerated dose (MTD): 170 mg/m^2
[1]; resolved with drug interruption
  Most common grade 3/4 toxicity: leukopenia
[2]; stratum A1 (whole tablets), 100 mg/m^2, D28, median (range)
  AUC(0-t): 7.34 µM·h
[2]; stratum A2 (crushed tablets), 100 mg/m^2, D28, median (range)
  AUC(0-t): 6.95 µM·h
[2]; 100 mg/m2, C MAX, stratum A1 (whole tablets), 100 mg/m^2, D1, median (range)
  Cmax: 645 nM
[2]; 100 mg/m2, C MAX, stratum A1 (whole tablets), 100 mg/m^2, D28, median (range)
  Cmax: 750 nM
[2]; 100 mg/m2, C MAX, stratum A2 (crushed tablets), 100 mg/m^2, D1, median (range)
  Cmax: 692 nM
[2]; 100 mg/m2, C MAX, stratum A2 (crushed tablets), 100 mg/m^2, D28, median (range)
  Cmax: 651 nM
[2]; 100 mg/m2, Half-life, stratum A1 (whole tablets), 100 mg/m^2, D1, median (range)
  half-life: 510 min
[2]; 100 mg/m2, Half-life, stratum A1 (whole tablets), 100 mg/m^2, D28, median (range)
  half-life: 294 min
[2]; 100 mg/m2, Half-life, stratum A2 (crushed tablets), 100 mg/m^2, D1, median (range)
  half-life: 408 min
[2]; 100 mg/m2, Half-life, stratum A2 (crushed tablets), 100 mg/m^2, D28, median (range)
  half-life: 306 min
[2]; 100 mg/m2, T MAX, stratum A1 (whole tablets), 100 mg/m^2, D1, median (range)
  Tmax: 4 h
[2]; 100 mg/m2, T MAX, stratum A1 (whole tablets), 100 mg/m^2, D28, median (range)
  Tmax: 6 h
[2]; 100 mg/m2, T MAX, stratum A2 (crushed tablets), 100 mg/m^2, D1, median (range)
  Tmax: 2 h
[2]; 100 mg/m2, T MAX, stratum A2 (crushed tablets), 100 mg/m^2, D28, median (range)
  Tmax: 4 h
[2]; 130 mg/m2, C MAX, stratum A, 130 mg/m^2, D1, median (range)
  Cmax: 733 nM
[2]; 130 mg/m2, C MAX, stratum A, 130 mg/m^2, D28, median (range)
  Cmax: 1110 nM
[2]; 130 mg/m2, Half-life, stratum A, 130 mg/m^2, D1, median (range)
  half-life: 438 min
[2]; 130 mg/m2, Half-life, stratum A, 130 mg/m^2, D28, median (range)
  half-life: 366 min
[2]; 130 mg/m2, T MAX, stratum A, 130 mg/m^2, D1, median (range)
  Tmax: 2 h
[2]; 130 mg/m2, T MAX, stratum A, 130 mg/m^2, D28, median (range)
  Tmax: 4 h
[2]; 170 mg/m2, C MAX, stratum A, 170 mg/m^2, D1, median (range)
  Cmax: 1240 nM
[2]; 170 mg/m2, C MAX, stratum A, 170 mg/m^2, D28, median (range)
  Cmax: 2010 nM
[2]; 170 mg/m2, Half-life, stratum A, 170 mg/m^2, D1, median (range)
  half-life: 510 min
[2]; 170 mg/m2, Half-life, stratum A, 170 mg/m^2, D28, median (range)
  half-life: 432 min
[2]; 170 mg/m2, T MAX, stratum A, 170 mg/m^2, D1, median (range)
  Tmax: 4 h
[2]; 170 mg/m2, T MAX, stratum A, 170 mg/m^2, D28, median (range)
  Tmax: 3 h
[2]; 220 mg/m2, C MAX, stratum A, 220 mg/m^2, D1, median (range)
  Cmax: 1890 nM
[2]; 220 mg/m2, C MAX, stratum A, 220 mg/m^2, D28, median (range)
  Cmax: 2270 nM
[2]; 220 mg/m2, Half-life, stratum A, 220 mg/m^2, D1, median (range)
  half-life: 405 min
[2]; 220 mg/m2, Half-life, stratum A, 220 mg/m^2, D28, median (range)
  half-life: 330 min
[2]; 220 mg/m2, T MAX, stratum A, 220 mg/m^2, D1, median (range)
  Tmax: 4 h
[2]; 220 mg/m2, T MAX, stratum A, 220 mg/m^2, D28, median (range)
  Tmax: 2 h
[2]; stratum A1 (whole tablets), 100 mg/m^2, D1, median (range)
  AUC0–T (AUC0–∞): 8683 (4566–15 895) h·nM
[2]; stratum A2 (crushed tablets), 100 mg/m^2, D1, median (range)
  AUC0–T (AUC0–∞): 7397 (3759–16 455) h·nM
[2]; stratum A, 130 mg/m^2, D1, median (range)
  AUC0–T (AUC0–∞): 5951 (2675–15 291) h·nM
[3]; median
  Tmax: 4 h
  half-life: 426 min
[3]; range
  Tmax: 1 to 8 h
  half-life: 132 to 1130 min
[4]; human, cerebrospinal fluid / serum (total), oral, 100 mg/m^2
  Kp: 0.025
[4]; simultaneous with day 28 CSF sampling, third cycle
  serum crenolanib concentration: 546 nM
[4]; third cycle day 14, approximately 19 h after dose
  CSF crenolanib concentration: 9.15 nM
[4]; third cycle day 28, approximately 19 h after dose
  CSF crenolanib concentration: 13.6 nM
Newly diagnosed DIPG; all patients in stratum A
  1-year OS estimate: 43.3% ± 8.7%
  1-year PFS estimate: 17.8% ± 7.2%
  2-year OS estimate: 20.0% ± 6.8%
  6-month PFS estimate: 74.9% ± 8.2%
Newly diagnosed DIPG; stratum A, log-rank P = .99
  OS distributions versus historical cohort of newly diagnosed DIPG (n = 189): no significant difference
[5]; all patients in stratum B
  1-year OS estimate: 72.1% ± 9.5%
  1-year PFS estimate: 5.2% ± 3.5%
  2-year OS estimate: 33.7% ± 9.7%
  6-month PFS estimate: 10.3% ± 5.6%
[5]; stratum B
  Objective radiologic responses: No objective radiologic responses were observed
PDGF α receptor
  50% inhibitory concentration: approximately 1 ng/mL
PDGF α receptor; [9]
  IC50: ~2.25 nM
PDGF β receptor
  50% inhibitory concentration: ~0.4 ng/mL
PDGF β receptor; [9]
  IC50: ~0.902 nM
phospho-PDGFR
  inhibition of phospho-PDGFR: 53%
[6]
  inhibition of xenograft growth: 47%
[7]; adults with advanced solid tumors
  incidence of significant elevations of liver enzymes: < 5%
[7]; adults, uncoated tablets with food
  Maximum tolerated dose (MTD): not reached
[8]
  unbound fraction: 4.1%

Reference: publication PMC8717895 (Neuro-oncology Advances, 2021)
